Target: human ΔF508-CFTR (Homo sapiens, UniProt P13569, DEL508-508)
Assay: ΔF508-CFTR corrector activity assay
Format: cell-based
Details: comparison with bithiazole 27 of earlier studies
How it was run: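 FRT cells expressing ΔF508-CFTR, with FRT-null cells as counter-screen. Cells were PBS-washed, then incubated 20 min with forskolin (20 µM) plus genistein (50 µM). Fluorescence (ex 500, em 535 nm) was read 2 s baseline, then 12 s after adding PBS with 137 mM Cl− replaced by I−. Initial slope was extrapolated from an exponential fit of the final 11.5 s. Controls were DMSO vehicle, a bithiazole corrector and CFTRinh-172 inhibition.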

For Cc1cccc(Nc2ncnc3onc(-c4ccc(F)cc4)c23)c1C [Compound 7], the “Vmax compared with s-cis locked bithiazole 27” value was “greater Vmax value”.

Reference: PMC3662250 (Synlett : accounts and rapid communications in synthetic …, 2010)
